# Source: ChEMBL document CHEMBL3856271, “Bis-Michael Acceptors as Novel Probes to Study the Keap1/Nrf2/ARE Pathway” (J Med Chem, 2016)
# Legend:
# Format in all cases: cell-based
# [1] = target: T1, Keap1/Nrf2 (Homo sapiens) (UniProt Q16236+Q14145); assay: Inhibition of Keap1-Nrf2 interaction in HEK293T cells assessed as induction of ARE-luciferase gene expression at 100 uM after 24 hrs relative to control; settings: HEK-293T
# Summary of the method: (§1)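 HEK 293T cells (1 × 105) plated the day before transfection, transiently transfected with 0.1 μg ARE-luc (Nrf2 response element) plasmid by FuGENE6; next day treated with compounds (range 0–100 μM) or sulforaphane 10 μM as positive control for 24 h. Lysates read for luciferase activity; expressed as fold-induction. Cells grown in complete DMEM with 10% FBS, 37 °C, 5% CO2.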
# [2] = target: T1, Keap1/Nrf2 (Homo sapiens); assay: Inhibition of Keap1-Nrf2 interaction in HEK293T cells assessed as induction of ARE-luciferase gene expression at 20 uM after 24 hrs relative to control; settings: HEK-293T; summary of the method: as §1
# [3] = target: T1, Keap1/Nrf2 (Homo sapiens); assay: Inhibition of Keap1-Nrf2 interaction in HEK293T cells assessed as induction of ARE-luciferase gene expression at 1 uM after 24 hrs relative to control; settings: HEK-293T; summary of the method: as §1
# [4] = Toxicity in HEK293T cells assessed as mortality at 100 uM after 24 hrs LDH assay relative to control; settings: human, hek-293t
# Summary of the method: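 HEK 293T cells cultured in complete DMEM (10% FBS, antibiotics, sodium pyruvate, nonessential amino acids, 2 mM L-glutamine) at 37 °C, 5% CO2. Treated with increasing concentrations of Keap1 ligands for 24 h. Supernatants collected, cells lysed in 1% Triton, and LDH activity measured with buffer containing L(+)-lactic acid and NAD. Mortality reported when over 5%.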
# T1 sequence (Q14145 whole entry, looked up): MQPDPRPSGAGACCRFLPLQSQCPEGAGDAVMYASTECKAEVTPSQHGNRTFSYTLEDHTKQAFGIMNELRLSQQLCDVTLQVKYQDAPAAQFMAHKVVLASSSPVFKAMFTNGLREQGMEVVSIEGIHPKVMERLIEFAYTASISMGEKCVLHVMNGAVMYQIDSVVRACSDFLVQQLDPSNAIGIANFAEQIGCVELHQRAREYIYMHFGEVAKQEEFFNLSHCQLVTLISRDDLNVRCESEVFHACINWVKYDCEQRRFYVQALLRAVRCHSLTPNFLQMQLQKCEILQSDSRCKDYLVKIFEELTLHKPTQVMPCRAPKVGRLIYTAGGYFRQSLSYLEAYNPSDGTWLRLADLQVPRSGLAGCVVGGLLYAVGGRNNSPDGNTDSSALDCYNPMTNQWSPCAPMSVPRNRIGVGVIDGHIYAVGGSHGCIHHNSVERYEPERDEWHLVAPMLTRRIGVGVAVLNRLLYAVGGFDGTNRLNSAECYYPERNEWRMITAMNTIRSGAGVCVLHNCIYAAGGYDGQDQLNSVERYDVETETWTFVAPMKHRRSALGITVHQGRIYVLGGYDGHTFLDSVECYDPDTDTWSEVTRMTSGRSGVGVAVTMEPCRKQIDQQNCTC
# T1 sequence (Q16236 whole entry, looked up): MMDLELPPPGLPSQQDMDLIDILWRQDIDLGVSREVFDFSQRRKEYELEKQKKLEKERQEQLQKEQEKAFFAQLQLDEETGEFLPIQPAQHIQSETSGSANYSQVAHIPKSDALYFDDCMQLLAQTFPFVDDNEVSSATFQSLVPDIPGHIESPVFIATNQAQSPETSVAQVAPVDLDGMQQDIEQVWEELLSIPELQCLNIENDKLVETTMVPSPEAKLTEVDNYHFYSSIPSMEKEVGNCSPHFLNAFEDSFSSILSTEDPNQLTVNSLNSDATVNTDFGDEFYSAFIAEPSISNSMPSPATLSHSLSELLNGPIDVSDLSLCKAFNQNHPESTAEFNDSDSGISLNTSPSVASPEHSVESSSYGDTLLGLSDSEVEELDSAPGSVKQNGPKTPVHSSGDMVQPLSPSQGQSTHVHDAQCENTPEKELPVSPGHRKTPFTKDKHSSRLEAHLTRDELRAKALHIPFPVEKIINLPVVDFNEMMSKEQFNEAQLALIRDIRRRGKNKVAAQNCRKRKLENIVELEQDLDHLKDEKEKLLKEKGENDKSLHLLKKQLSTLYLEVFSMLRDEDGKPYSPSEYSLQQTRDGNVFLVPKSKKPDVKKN
Structure (SMILES),fold change (FC) [1],fold change (FC) [2],fold change (FC) [3],mortality [4],Activity [4]
COC(=O)C1=CC(C)(C)CC(CCCC2CC(C)(C)C=C(C(=O)OC)C2=O)C1=O (stereo not drawn),–,248,4.71,–,–
COC(=O)C1=CC(C)(C)CC(CCCCC2CC(C)(C)C=C(C(=O)OC)C2=O)C1=O (stereo not drawn),–,–,8.23,–,–
CC1(C)C=C(C(=O)OC(C)(C)C)C(=O)CC1,106,3.89,1.05,16%,–
COC(=O)C1=CC(C)(C)CC(CC(F)(F)F)C1=O (stereo not drawn),17.9,1.54,0.54,11%,–
COC(=O)C1=CC(C)(C)CC(CC(=O)OC(C)(C)C)C1=O (stereo not drawn),1.75,2,0.65,–,–
COC(=O)C1=CC2(CC(CC3CC4(C=C(C(=O)OC)C3=O)OCCO4)C1=O)OCCO2 (stereo not drawn),15.9,2.76,0.94,12%,–
COC(=O)C1=CC(C)(C)CC(CC#CCC2CC(C)(C)C=C(C(=O)OC)C2=O)C1=O (stereo not drawn),–,–,52.5,–,–
CC1(C)C=C(Cl)C(=O)CC1,43.4,4.42,1.33,–,–
CC1(C)C=C(COC(=O)C2=CC(C)(C)CCC2=O)C(=O)CC1,121,3.78,2.02,15%,–
C#CCC1CC(C)(C)C=C(C(=O)OC)C1=O (stereo not drawn),34.2,1.48,1.14,7%,–
CC1(C)C=C(COC(=O)C2CC(C)(C)CCC2=O)C(=O)CC1 (stereo not drawn),4.02,3.79,2.98,–,–
CCCCCCC1CC2(C=C(C(=O)OC)C1=O)OCCO2 (stereo not drawn),20.2,2.19,1.4,–,Non-Toxic
CC1(C)C=C(CO)C(=O)CC1,1.46,0.77,0.72,–,–
CCCCCCC1CC(C)(C)C=C(C(=O)OC)C1=O (stereo not drawn),64.7,2,1.15,–,Non-Toxic
C=CCOC(=O)C1=CC(C)(C)CCC1=O,94.8,4.36,1.39,17%,–
COC(=O)C1=CC2(CC(C)C1=O)OCCO2 (stereo not drawn),–,2.49,0.98,–,Non-Toxic
CC1(C)C=C(I)C(=O)CC1,17.4,1.16,1.22,–,–
COC(=O)C1=CC(C)(C)CC(C/C=C/CC2CC(C)(C)C=C(C(=O)OC)C2=O)C1=O (stereo not drawn),–,–,15.2,–,–
COC(=O)CCC1CC(C)(C)C=C(C(=O)OC)C1=O (stereo not drawn),5.96,1.24,0.68,–,–
COC(=O)C1=CC2(CC(CCCC3CC4(C=C(C(=O)OC)C3=O)OCCO4)C1=O)OCCO2 (stereo not drawn),30.9,1.05,1,9%,–
CC1(C)C=C(C(=O)O)C(=O)CC1,29.6,3.11,2,–,–
COC(=O)C1=CC(C)(C)CC(CC2CC(C)(C)C=C(C(=O)OC)C2=O)C1=O (stereo not drawn),101,3.6,4.49,24%,–

# Second part, led by results:
fold change (FC) [1],fold change (FC) [2],fold change (FC) [3],Structure (SMILES),mortality [4],Activity [4]
41.9,3.2,1.05,COC(=O)C1CC(C)(C)C=CC1=O (stereo not drawn),–,–
17.1,2.22,1.03,COC(=O)C1=CC(C)(C)CC(CC#N)C1=O (stereo not drawn),–,–
1.29,1.85,1,COC(=O)C1=CC(C)(C)CCC1O (stereo not drawn),–,–
4.56,2.43,1.47,COC(=O)C1(C)CC(C)(C)C=CC1=O (stereo not drawn),–,–
48.5,0.92,0.95,COC(=O)C1=CC(C)(C)CC(Cc2ccccc2)C1=O (stereo not drawn),–,Non-Toxic
8.71,2.2,0.49,COC(=O)C1=CC(C)(C)CC(CC(C)=O)C1=O (stereo not drawn),–,–
25.3,2.05,1.34,C=CCC1CC(C)(C)C=C(C(=O)OC)C1=O (stereo not drawn),–,Non-Toxic
10.3,3.39,1.35,COC(=O)C1=CC(C)(C)C=CC1=O,–,–
4.6,2.75,1.17,COC(=O)C1=CC(C)(C)CC(C)C1=O (stereo not drawn),–,Non-Toxic
50.6,6.46,1.36,COC(=O)C1=CC(C)(C)CCC1=O,–,Non-Toxic
